The results in this text go back to BindingDB's records for doi:10.1021/acs.jmedchem.7b00693 (The University of Tokyo, 2017).

The target of the assay is Probable G-protein coupled receptor 34 (Mus musculus, UniProt Q9R1K6). Kind of assay: Agonist activity at mouse GPR34 expressed in HEK293 cells co-transfected with AP-TGFalpha/chimeric Galphaq/i1 assessed as induction of ectodomain shedding of membrane bound AP-TGFalpha after 1 hr. Put shortly:
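HEK293A cells transiently co-transfected with AP-TGFα, chimeric Gαq/i1 and GPR34 (human for line 1, mouse for line 3) or empty vector (mock). After 24 h, cells were suspended in HBSS with 5 mM HEPES pH 7.4 and preincubated 30 min with 10 μM (final) Ki16425. Compounds in HBSS with 0.01% fatty acid-free BSA were added for 1 h at 37 °C. AP activity in medium and on cells was read as OD405 with p-NPP after 1 h at room temperature.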

Chain of Probable G-protein coupled receptor 34 (Q9R1K6 whole entry, the tested form may be a part): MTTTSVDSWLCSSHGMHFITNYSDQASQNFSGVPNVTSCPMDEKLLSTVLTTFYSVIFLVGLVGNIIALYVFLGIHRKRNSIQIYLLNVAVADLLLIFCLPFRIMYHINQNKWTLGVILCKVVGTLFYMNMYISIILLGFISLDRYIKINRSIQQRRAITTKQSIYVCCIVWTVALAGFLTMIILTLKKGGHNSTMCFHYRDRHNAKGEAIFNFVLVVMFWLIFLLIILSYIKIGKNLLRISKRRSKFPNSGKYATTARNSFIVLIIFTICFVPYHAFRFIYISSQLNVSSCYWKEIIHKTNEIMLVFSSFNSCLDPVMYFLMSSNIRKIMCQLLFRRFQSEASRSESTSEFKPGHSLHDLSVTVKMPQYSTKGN

Usually EC50 stands for the concentration needed to bring the measured effect to its halfway point. As to `N[C@@H](COP(=O)(O)OCCCOC(=O)CCc1ccccc1OCc1cccc(-c2ccccc2)c1)C(=O)O`, the EC50 is over 3.16 µM.

As to `CC(C)(C)c1ccccc1Oc1cccc(COc2ccccc2CCC(=O)OCCCOP(=O)(O)OC[C@H](N)C(=O)O)c1`, the EC50 was over 3.16 µM.

Consider `CCCCCCOc1cccc(COc2ccccc2CCC(=O)OCCCOP(=O)(O)OC[C@H](N)C(=O)O)c1`, for which the EC50 is over 3.16 µM.

For `N[C@@H](COP(=O)(O)OCCCOC(=O)CCc1ccccc1OCc1cccc(OCc2ccccc2)c1)C(=O)O`, the EC50 is over 3.16 µM.

In the case of `CCCCCCOCC#CCOc1ccccc1CCC(=O)OCCCOP(=O)(O)OC[C@H](N)C(=O)O`, the EC50 is over 3.16 µM.

Take `CCCCCCCC/C=C\CCCCCCCC(=O)OCCCOP(=O)(O)OC[C@H](N)C(=O)O`: the EC50 was over 3.16 µM.
